The record followed here is PubChem BioAssay AID638 (SRMLSC, 2007).

Structures are written as SMILES. Hit rate of the full screen: of about 1,300 compounds, about 65 (5%) were called active.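 The calls were made as follows: active = growth inhibition reaching a set limit at one or more tested doses; inactive = the rest.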 Only a sample is shown. Potency and affinity values are given separately.

The nature of this test: growth inhibition of wild-type E. coli, dose response, BW25113 wild type, OD615 (AID 638). Particulars: at 100 µM (top of the series) unless noted. The method in brief:
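Material – E. coli BW25113 wild type · Medium – Kanamycin-supplemented LB broth · Doses – compound dilution series for dose-response · Incubation – 20 h compound exposure, 37 °C · Technique – optical density (absorbance) at 615 nm · Read-out basis – IC50 from 4-parameter logistic, bounds fixed 0–100% · Control set – chloramphenicol at 30 µM final as inhibition control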
Regarding `O=C1c2ccccc2C(O)(Cc2ccccc2)N1C1CCCCC1` (stereo not given), the growth inhibition is -0.01% (inactive).
`CN(c1ccccc1C(=O)Nc1ccc(S(=O)(=O)N2CCCCC2)cc1)S(C)(=O)=O`: the growth inhibition is -1.44% (inactive).
Under `O=C(Nc1ccc(Cl)c(Cl)c1)N1CCSC1c1ccco1` (stereo not given) stands 15.6% (inactive).
As for `CCOC(=O)c1cn(CC)c2cc(N3CCSCC3)c(F)cc2c1=O`, the growth inhibition is 10.1% (inactive).
Take `N=c1n(CCN2CCOCC2)c2ccccc2n1CC(=O)c1ccc(Cl)c(Cl)c1`: the growth inhibition was -3.82% (inactive).
`CCN(CC)S(=O)(=O)c1ccc2[nH]cc(C(=O)NCCC3=CCCCC3)c(=O)c2c1`: the growth inhibition is -6.85% (inactive).
`CCCCCCOC(=O)C(C#N)c1nc2ccccc2nc1N1CCN(C)CC1` (stereo not given): the growth inhibition is 12.3% (inactive).
Consider `Cc1ccc(O)c(C(=O)CC(=O)c2cccc(F)c2)c1`, for which the growth inhibition is 11.9% (inactive).
Take `C=CCn1c(NC(C)c2cc(Cl)ccc2O)nc2ccccc21` (stereo not given): the growth inhibition is 13.7% (inactive).
With `N#CC1=C(SCC(=O)NC23CC4CC(CC(C4)C2)C3)NC(=O)C(C#N)C12CCCCC2` (stereo not given), the growth inhibition is 18.1% (active).
For the compound `CC(C)(C)C1CCC2(CC1)C(C#N)=C(SCC(=O)NC1CCCCC1)NC(=O)C2C#N` (stereo not given), the growth inhibition is 12.2% (inactive).
With `CCn1c2ccccc2c2cc(NC(=O)c3ccco3)ccc21`, the growth inhibition is -3.49% (inactive).
Turning to `CSCCOC(=O)C1=C(C)NC(=O)CC1c1ccccc1Cl` (stereo not given), the growth inhibition is 3.74% (inactive).
`CCCCCSc1nnc(-c2cc(Br)ccc2N)c(=O)[nH]1`: the growth inhibition was -4.38% (inactive).
For `CC(C)OCCCNc1ncnc2c1[nH]c1ccccc12`, the growth inhibition was 8.07% (inactive).
Consider `COc1cc(NS(=O)(=O)c2ccc(Br)cc2)c(OC)cc1NC(=O)c1ccco1`, for which the growth inhibition is -12% (inactive).
As to `Cc1cc(Nc2ccccc2)nc(-c2ccccc2O)n1`, the growth inhibition is -4.57% (inactive).
Under `O=C(Nc1ccc(S(=O)(=O)N2CCCc3ccccc32)cc1)C1CCCO1` (stereo not given) stands -2.99% (inactive); under `CCOC(=O)c1cn(CC)c2cc(N3CCOCC3)c(F)cc2c1=O`, 4.05% [at 50 µM] (inactive).
As for `CCCOC(=O)c1ccc(Oc2cn[nH]c2-c2ccc(OCC)cc2O)cc1`, the growth inhibition is 8.01% (inactive).
